The source of these data is ChEMBL document CHEMBL6074625, “Thiazolidine-2,4-dione hybrids as dual alpha-amylase and alpha-glucosidase inhibitors: design, synthesis, in vitro and in vivo anti-diabetic evaluation” (RSC Med Chem, 2024).

Structures are written as SMILES. pIC50: −log10 of the molar value.

Data set [1] has as its target alpha-glucosidase (Saccharomyces cerevisiae). The data set can be described thus: Inhibition of Saccharomyces cerevisiae alpha-glucosidase using 4-nitrophenyl-alpha-D-glucopyranoside as substrate incubated with compound for 15 to 20 min by absorbance based analysis.
In data set [2] the test system is PANC-1. Put plainly: Cytotoxicity against human PANC-1 cells assessed as inhibition of cell viability at upto 100 uM incubated for 24 hrs by MTT assay. The format is toxicity, cell-based. The conditions noted are these: panc-1, 24 h. The gist of the method:
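PANC-1 cells seeded at 9 × 10³ per well, triplicate, 24 h at 37 °C, 5% CO₂. Treated with 5, 10, 20, 40, 60, 80 and 100 μM for another day. MTT (5 mg mL⁻¹ stock) 3 h at 37 °C, plates centrifuged, formazan dissolved in DMSO 30 min dark, A570. Viability compared by one-way ANOVA with Tukey test.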
On the technique in general: Tetrazolium dyes change colour on reduction, which living cells bring about.

Data set [3] can be described thus: Inhibition of porcine pancreatic alpha-amylase using starch as substrate preincubated for 10 min followed by substrate addition and measured after 20 min by absorbance based analysis. Further details: species or system Sus scrofa. In a few lines: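 Porcine α-amylase (1 U mL⁻¹) pre-incubated with compound 10 min at 25 °C in phosphate buffer pH 6.8. 1% starch added, then 15 min at 37.5 ± 2 °C. Quenched with DNS reagent, heated 70 °C 20 min, diluted with buffer, A540 read, in triplicate. Final concentrations 100–1 μM from DMSO dilutions; IC50 from a linear fit of % inhibition at y = 50.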

Data set [4] has as its system PANC-1. Put plainly: Antioxidant activity in human PANC-1 cells assessed as decrease in high glucose induced ROS production by measuring minimum fractional index at 5 uM incubated for 24 hrs by DCFDA-staining based flow cytometry analysis. The format is functional. In a few lines: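 PANC-1 cells (1 × 10⁵/well) grown 24 h at 37 °C, 5% CO₂, then pre-treated 1 h with 5 μM compound. Exposed to glucose (stated 10 μM) for 23 h. Stained with 10 μM DCFH-DA for 30 min at 37 °C, rinsed, and ROS read by flow cytometry as DCFDA/FITC mean fluorescence intensity.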

The subject of data set [5] is PANC-1. The data set can be described thus: Anti-diabetic activity against high glucose induced human PANC-1 cells assessed as decrease in glucose induced alpha-amylase expression by measuring by measuring minimum fractional index at 5 uM incubated for 23 hrs and measured after 24 hrs by flow cytometric analysis (reference value: 2887 +/- 95.87). The format is functional.

Data set [6] deals with PANC-1. Put plainly: Anti-diabetic activity against high glucose induced human PANC-1 cells assessed as decrease in glucose induced alpha-glucosidase expression by measuring by measuring minimum fractional index at 5 uM incubated for 23 hrs and measured after 24 hrs by flow cytometric analysis (reference value: 4361 +/- 257.83). The format is functional. A general note: In flow cytometry, cells or beads pass a laser one at a time.

Data set [7] relates to Rattus norvegicus. The data set can be described thus: Antioxidant activity in fasted STZ-induced diabetic Wistar rat model assessed as increase in high glucose induced ROS production in pancreas by measuring minimum fractional index at 10 mg/kg, po administration for 21 days. The format is functional. The conditions noted are these: time 21 day. The gist of the method:
(§1)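 Rat pancreas mashed through a 70 μm strainer in FACS buffer. Processed by centrifugation (300 × g and 800 × g, 21 °C), 42% Percoll and 5 min RBC lysis. Cells washed, stained with DCFH-DA, and ROS read on a flow cytometer.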

Data set [8] can be described thus: Toxicity against STZ-induced diabetic Wistar rat model assessed as body weight loss at 10 mg/kg, po measured on day 14. The format is organism-based. The conditions noted are these: in vivo, 336 h, time 14 day. The gist of the method: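 STZ given on day 1; oral treatment started day 14, with vehicle 0.5% CMC in controls. Six groups: normal, vehicle, STZ, STZ + two test compounds, STZ + pioglitazone. Blood glucose (tail puncture, glucometer) and body weight recorded on days 1, 4, 14 and 35. One-way ANOVA.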

In data set [9] the test system is Rattus norvegicus. Put plainly: Antioxidant activity in fasted STZ-induced diabetic Wistar rat model assessed as decrease in high glucose induced ROS production in pancreas by measuring minimum fractional index at 10 mg/kg, po administration for 21 days in presence of pioglitazone days and measured on day 35. In kind it is functional. The conditions noted are these: time 21 day. The gist of the method:
as §1

Data set [10] in a line: Toxicity against STZ-induced diabetic Wistar rat model assessed as body weight loss in presence of pioglitazone at 10 mg/kg, po measured on day 14. In kind it is organism-based. The note with it: in vivo.
Data set [11] is filed under the species Rattus norvegicus. Put plainly: Anti-diabetic activity in high glucose induced alpha-amylase expression in fasted STZ-induced diabetic Wistar rat model assessed as alpha-amylase level in pancreas by measuring minimum fractional index in presence of pioglitazone incubated for 23 hrs and measured after 24 hrs by flow cytometric analysis (reference value: 2590 + 199.74). The format is functional.

The species named for data set [12] is Rattus norvegicus. Put plainly: Anti-diabetic activity in high glucose induced alpha-amylase expression in fasted STZ-induced diabetic Wistar rat model assessed as alpha- glucosidase level in pancreas by measuring minimum fractional index in presence of pioglitazone incubated for 23 hrs and measured after 24 hrs by flow cytometric analysis (reference value: 3063 +/- 149.2). In kind it is functional.

Consider `CCOc1cc(/C=C2\SC(=O)N(Cc3cccc([N+](=O)[O-])c3)C2=O)ccc1OCc1ccccc1`, for which the IC50 (commonly the concentration that inhibits the measured activity by half) in [1] was 31.2 µM. Also, in the data set on PANC-1 [2], the Activity entry was “Non-toxic”. Also, in [3], the pIC50 (as a rule, the IC50 on a negative log10 scale, so that one unit is a factor of ten) was 4.26. Besides, the Activity_index with PANC-1 [4] amounted to 898.

Consider `CCOc1cc(/C=C2\SC(=O)N(Cc3cccc([N+](=O)[O-])c3)C2=O)ccc1OCc1ccc(Cl)cc1`, for which the IC50 in [1] amounted to 96.15 µM. Moreover, the Activity entry in the data set with PANC-1 [2] was “Non-toxic”. This compound also had a pIC50 in data set [3] of 3.90. In addition, the Activity_index with PANC-1 [4] worked out at 4225.

As to `C[C@H]1O[C@H](O[C@H]2[C@H](O)[C@@H](O)[C@@H](O[C@H]3[C@H](O)[C@@H](O)C(O)O[C@@H]3CO)O[C@@H]2CO)[C@H](O)[C@@H](O)[C@@H]1N[C@H]1C=C(CO)[C@@H](O)[C@H](O)[C@H]1O` (some centres undefined) [ACARBOSE], the Activity index worked out at 114 in the data set with PANC-1 [5] and 170 with PANC-1 [6]. For the same compound, in the data set with PANC-1 [4], the Activity_index was 149.

As to `CCOc1cc(/C=C2\SC(=O)N(Cc3cccc([N+](=O)[O-])c3)C2=O)ccc1OCc1ccc(C)cc1`, the IC50 in [1] came out at 20.31 µM. Further, the Activity entry in the data set with PANC-1 [2] was “Non-toxic”. In addition, in data set [3], the negative logarithm of the IC50 (pIC50) was 4.27. Further, the Activity_index in the data set with PANC-1 [4] is recorded as 230.

Turning to `CCOc1cc(/C=C2\SC(=O)N(Cc3cccc([N+](=O)[O-])c3)C2=O)ccc1OCc1ccc(F)cc1`, the half-maximal inhibitory concentration (IC50) in [1] came out at 46.51 µM. For the same compound, the Activity result in the data set on PANC-1 [2] is on record as “Non-toxic”. The pIC50 in data set [3] is 4.22. Also, in the data set with PANC-1 [4], the Activity_index is 2438.

On to `CCOc1cc(/C=C2\SC(=O)N(Cc3cccc([N+](=O)[O-])c3)C2=O)ccc1OCc1cccc([N+](=O)[O-])c1`, for which the IC50 in [1] worked out at 99.1 µM. Also, the Activity entry in the data set on PANC-1 [2] is given as “Non-toxic”. The same compound gave a pIC50 in data set [3] of 4.19. Also, in the data set with PANC-1 [4], the Activity_index is recorded as 4225.

In the case of `CCOc1cc(/C=C2\SC(=O)N(Cc3cccc([N+](=O)[O-])c3)C2=O)ccc1OCc1ccc([N+](=O)[O-])cc1`, the IC50 in data set [1] was 38.33 µM. For the same compound, the Activity entry with PANC-1 [2] is “Non-toxic”. The compound also had a pIC50 in [3] of 4.03. In addition, the Activity_index in the data set on PANC-1 [4] is 676.

For the compound `O=C1/C(=C2/SC(=O)N(Cc3cccc([N+](=O)[O-])c3)C2=O)Nc2ccc(Br)cc21`, the IC50 in [1] came to 68.76 µM. Further, in the data set on PANC-1 [2], the Activity entry is listed as “Non-toxic”. This compound gave a pIC50 in [3] of 4.21. The Activity_index in the data set on PANC-1 [4] was 2982.

As to `CCOc1cc(/C=C2\SC(=O)N(Cc3cccc([N+](=O)[O-])c3)C2=O)ccc1OS(=O)(=O)c1ccc(C)cc1`, in data set [1], the concentration for half-maximal inhibition (IC50) came to 42.24 µM. Further, the Activity entry with PANC-1 [2] is recorded as “Non-toxic”. Besides, the negative-log IC50 (pIC50) in data set [3] was 4.31. The Activity_index in the data set on PANC-1 [4] came to 957.

For `O=C1/C(=C2/SC(=O)N(Cc3cccc([N+](=O)[O-])c3)C2=O)Nc2ccccc21`, the IC50 in [1] amounted to 58.44 µM. For the same compound, the Activity entry in the data set with PANC-1 [2] is given as “Non-toxic”. This compound gave a pIC50 in data set [3] of 4.36. Also, the Activity_index with PANC-1 [4] came out at 3041.

For `O=C1/C(=C2/SC(=O)N(Cc3cccc([N+](=O)[O-])c3)C2=O)Nc2ccc(Cl)cc21`, the IC50 in data set [1] came out at 53.18 µM. Moreover, the Activity entry with PANC-1 [2] is on record as “Non-toxic”. In addition, in data set [3], the pIC50 was 4.29. Besides, the Activity_index in the data set with PANC-1 [4] stood at 3063.

Turning to `CN(N=O)C(=O)N[C@@H]1[C@@H](O)[C@H](O)[C@@H](CO)O[C@@H]1O` [STREPTOZOSIN], the Activity_index in the data set with Rattus norvegicus [7] came to 3762; with Rattus norvegicus [9], 221; in the data set listed under Rattus norvegicus [11] it was 230; in the data set listed under Rattus norvegicus [12], 720. Further, the Activity entry in data set [8] and in data set [10] was “Toxic” each time.
